Assay results from different studies.
Protocols differ between the studies behind these lines.
BTK: Tyrosine-protein kinase BTK (BTK, Homo sapiens, UniProt Q06187)

SMILES | target | test | conditions | measurement | result
N#Cc1ccc(NC(=O)Nc2ccccc2)cc1 | Atypical kinase COQ8A, mitochondrial (COQ8A, Homo sapiens, UniProt Q8NI60) | cell-free assay, competition with immobilised ligand | 25 µM | remaining binding | 96%
[2H]c1cc(C)c(NC(=O)c2cnc(Nc3cc(N4CCCCC4)nc(C)n3)s2)c(Cl)c1 | BTK | enzyme activity, inhibitor, mobility shift | 1 nM | inhibition | 90%
COc1ccc2oc(-c3ccc4nc(N)oc4c3)c/c(=N\c3ccccc3NC(=O)CCN)c2c1 | BTK | binding | 1 µM | remaining binding | 96%
CCCCC(=O)Nc1ccc(-c2ccc3ncn(CCC)c(=O)c3c2)cn1 | Mast/stem cell growth factor receptor Kit (KIT, Homo sapiens, UniProt P10721, V559D) | binding, competition with immobilised ligand | 0.5 µM | remaining binding | 99%
Cc1cc(-c2ccnc3[nH]cc(F)c23)cc(F)c1[C@@]1(O)[C@H](C)CN(C(=O)CN)C[C@@H]1C | RAC-beta serine/threonine-protein kinase (AKT2, Homo sapiens, UniProt P31751) | enzyme activity, inhibitor | 0.1 µM | remaining activity | 113%
NC/C(=C\F)COc1cccc(Cn2c(=S)[nH]c(=O)c3[nH]cnc32)c1 | D(4) dopamine receptor (DRD4, Homo sapiens, UniProt P21917, del265-296) | ligand displacement, radioligand | 10 µM | inhibition | < 50%
O=C(COc1ccc(Cl)c(F)c1)NC12CC(NC(=O)c3cnc(C(F)F)cn3)(C1)C2 | Translation initiation factor eIF2B subunit beta/Translation initiation factor eIF2B subunit delta (Homo sapiens, UniProt P49770+Q9UI10) | ligand displacement, TR-FRET | 100 µM | inhibition | 100%
C#Cc1cc(-c2cc(Nc3nc(N[C@@H](C)c4ccc(F)cn4)ncc3Cl)n[nH]2)ccc1C=O | Mitogen-activated protein kinase 12 (MAPK12, Homo sapiens, UniProt P53778) | enzyme activity, inhibitor | 0.2 µM | inhibition | 1.88%
CN(C)CCOC(=O)COc1ccc(Cl)cc1 | D(4) dopamine receptor (DRD4, Homo sapiens, UniProt P21917) | ligand displacement, radioligand | 1 µM, cell membranes | inhibition | -12.4%
[2H]c1cc(C)c(NC(=O)c2cnc(Nc3cc(N4CC[C@H](O)C4)nc(C)n3)s2)c(Cl)c1 | BTK | enzyme activity, inhibitor, mobility shift | 1 nM | inhibition | 72%
C1=C/COCc2cc(ccc2OCCN2CCCC2)Nc2nccc(n2)-c2cccc(c2)COC/1 | Myosin light chain kinase, smooth muscle (MYLK, Homo sapiens, UniProt Q15746) | binding | 0.1 µM | remaining binding | 83%
Cc1nc(Nc2ncc(C(=O)Nc3c(C)cccc3Cl)s2)cc(N2CCCCC2)n1 | BTK | enzyme activity, inhibitor, mobility shift | 1 nM | inhibition | 56%
C[C@H](NC(=O)C(=O)Nc1ccccc1C(C)(C)C)C(=O)N[C@@H](CC(=O)O)C(=O)COc1c(F)c(F)cc(F)c1F | Caspase-8 (CASP8, Homo sapiens, UniProt Q14790) | enzyme activity, inhibitor |  | kinact/KI | 2.74e+06 M⁻¹ s⁻¹
Cc1nc(Nc2ncc(C(=O)Nc3c(C)cccc3Cl)s2)cc(N2CC[C@@H](O)C2)n1 | BTK | enzyme activity, inhibitor, mobility shift | 1 nM | inhibition | 74%
Cc1cc(O)c(-c2ccc([C@@H](C)CN(C)C)cc2)c2c1[nH]c(=O)c1sccc12 | [Pyruvate dehydrogenase (acetyl-transferring)] kinase isozyme 1, mitochondrial (PDK1, Homo sapiens, UniProt Q15118) | enzyme activity, inhibitor | 0.1 µM, lysate | inhibition | -15.2%
